Only some compounds are listed: those with a hit (about 0.28% of all), similar ones and a draw of the others.
TNAP inh hiacc: inhibitors of human TNAP at high phosphate acceptor concentration. purified TNAP, CDP-star luminescence, 1 M DEA. inhibition, % at 20 µM. P05186. actives 0.03% (n = 200,000);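 active = over 50% inhibition of tissue-nonspecific alkaline phosphatase at 20 µM in the single-dose screen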
Target sequence (P05186 whole entry, looked up): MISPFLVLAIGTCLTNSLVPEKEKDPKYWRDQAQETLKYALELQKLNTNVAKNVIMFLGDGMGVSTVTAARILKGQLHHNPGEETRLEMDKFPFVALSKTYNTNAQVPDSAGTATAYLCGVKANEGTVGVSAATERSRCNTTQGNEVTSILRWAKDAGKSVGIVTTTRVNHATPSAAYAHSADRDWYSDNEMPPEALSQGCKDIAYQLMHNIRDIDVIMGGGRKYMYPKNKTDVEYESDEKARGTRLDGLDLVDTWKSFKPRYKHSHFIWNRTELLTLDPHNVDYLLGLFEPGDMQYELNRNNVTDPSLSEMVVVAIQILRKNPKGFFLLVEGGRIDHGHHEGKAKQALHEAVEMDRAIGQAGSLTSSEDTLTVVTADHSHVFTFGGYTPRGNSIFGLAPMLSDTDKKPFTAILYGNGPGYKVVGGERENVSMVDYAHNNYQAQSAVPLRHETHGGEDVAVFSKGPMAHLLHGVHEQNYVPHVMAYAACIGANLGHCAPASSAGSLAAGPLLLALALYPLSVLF
TNAP act hi DEA: increases human TNAP activity under high phosphate acceptor concentration; P05186; purified TNAP, CDP-star luminescence, 1 M DEA, 30 min; active compounds read high; 0 = EDTA background, 1 = DMSO-only activity; activation factor at 20 µM; 200,000 tested, under 10 active; AID 1136;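 active = activation factor at least 2 at 20 µM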
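Test system – human TNAP · Doses – 20 µM single point · Incubation – 30 min, room temperature · Signal – luminescent substrate turnover signal · Read-out basis – activation factor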
Calb biofilm kill: mixture kills Candida albicans biofilm cells | inhibition, % at 7.6 µM | C. albicans biofilm persisters + clotrimazole, fluorescence viability; primary screen in compound mixtures of four per well | actives 0.02% (n = 120,000);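 active = inhibition above 30.3% in the primary screen of four-compound pools, then above 30% when the compound was retested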;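 note: compounds exposed to preformed 24 h biofilms for 48 h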
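Test system: C. albicans biofilms. Buffer or medium: RPMI/MOPS medium, pH 7.0. Timing: 48 h compound exposure at 37 °C. Technique: Alamar Blue fluorescence. Evaluation: percent inhibition of biofilm viability.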
TNAP inh noacc: inhibitors of human TNAP without phosphate acceptor. actives 0.26% (n = 200,000). inhibition, % at 20 µM. purified TNAP, CDP-star luminescence, 30 min. P05186. AID 1012;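 active = tissue-nonspecific alkaline phosphatase inhibition above about 50% at 20 µM in the single-dose screen, limit read from the data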
Hits are given with their value; . = inactive; / = no result shown.

SMILES	TNAP inh hiacc	TNAP act hi DEA	Calb biofilm kill	TNAP inh noacc
COc1ccc2c(Cl)c(C(=O)NN3CCN(C)CC3)sc2c1	.	.	.	.
COC(=O)c1cc(-c2ccc(Br)cc2)n[nH]1	.	.	/	79
Cc1cc(N2CCN(S(=O)(=O)c3ccc4ccccc4c3)CC2)n2ncnc2n1	.	.	.	.
O=C(c1cccnc1)n1nc(-c2ccco2)nc1NCc1cccs1	.	.	.	63
CCCCCC1CC(CC(=O)Nc2ccc([N+](=O)[O-])cc2)C(=O)O1 (centres undefined)	.	.	.	.
CC1C(=O)NN=C1C(=O)N/N=C\c1ccc(O)cc1O (centres undefined)	.	.	.	72
O=C(c1cc(-c2ccccc2)n[nH]1)N1CCc2c([nH]c3ccccc23)C1c1ccccn1 (centres undefined)	.	.	.	62
O=C(Nc1ccc(OC(F)(F)F)cc1)c1[nH]ncc1[N+](=O)[O-]	.	.	.	.
COc1cc(C(=O)Nc2cc(-c3ccccc3)[nH]n2)cc(OC)c1OC	.	.	.	63
CN(CCc1ccccn1)C(=O)CCC1CCCN(C(=O)c2ccccn2)C1 (centres undefined)	.	.	.	.
CN1CCN(C(=O)c2cnn3c2NC(c2ccccc2)CC3C(F)(F)F)CC1 (centres undefined)	.	.	.	.
O=C(NNC(=O)c1cc2cc(Br)ccc2oc1=O)c1ccc(O)cc1	.	.	.	82
COc1ccc(/C=N/NC(=O)c2cc(C34CC5CC(CC(C5)C3)C4)[nH]n2)cc1OC	.	.	.	86
O=C(O)c1cc(-c2ccc(Cl)cc2)n[nH]1	.	.	/	83
COc1cc(C2C=C(c3cccs3)Nc3ncnn32)cc(OC)c1OC (centres undefined)	.	.	.	.
CCn1c(SCC(=O)Nc2sc3c(c2C#N)CCCC3)nnc1-c1ccco1	53	.	/	.
O=Cc1c(Cl)[nH]c(=O)n1-c1ccccc1	.	.	.	.
CC(C)(C)c1ccc(-c2cn(-c3ccc(Br)cc3)c3[n+]2CCCS3)cc1	.	.	31	.
Cc1cc(Br)c2nc3c(c(C(=O)O)c2c1)CCCCC3	.	.	.	.
O=C(Cn1cnc2ccccc21)N/N=C/C(Br)=C/c1ccccc1	.	.	.	.
Cc1nn(C)c(Sc2ccccn2)c1[N+](=O)[O-]	/	/	.	/
COc1ccc(/C=C/C(=O)NCCN=C2NS(=O)(=O)c3ccccc32)cc1	.	.	.	.
O=C(CSc1nc2ncccc2[nH]1)c1ccc(F)cc1	.	.	/	54
C=CCOc1c(Br)cc(/C=N/n2c(CC)n[nH]c2=S)cc1Br	.	.	.	59
CS/C(Nc1cc(Cl)ccc1Cl)=C(/C#N)C(=O)c1ccco1	/	/	.	/
SMILES	TNAP inh hiacc	TNAP act hi DEA	Calb biofilm kill	TNAP inh noacc
O=c1c2sccc2nc(SCc2ccc([N+](=O)[O-])cc2)n1Cc1ccccn1	.	.	.	.
CC(C)CN(Cc1cc(=O)oc2cc3c(cc12)CCCC3)CC(C)C	/	/	.	/
Cc1ccc(NC(=O)C2CCN(S(=O)(=O)c3c(C)n[nH]c3C)CC2)nc1	.	.	/	55
CC(=O)c1sc(N/N=C2\CC3CCC2(C)C3(C)C)nc1C (centres undefined)	.	.	.	.
COC(=O)c1cc(-c2c[nH]c3ccccc23)n[nH]1	.	.	/	89
CN1C(=S)N(c2cccnc2)C(=O)/C1=C\c1ccc(N(C)C)cc1	.	.	.	52
O=C(CN1C(=O)C2C3C=CC(C3)C2C1=O)NCCc1ccccc1 (centres undefined)	.	.	/	.
Cn1c(=O)c2ncn(CC(=O)Nc3nc(-c4ccc(Cl)cc4)cs3)c2n(C)c1=O	.	.	.	.
CN1C(=S)N(c2cccnc2)C(=O)/C1=C\c1ccc(C(C)(C)C)cc1	.	.	.	.
N=C(N)SCc1cn2ccccc2n1	.	.	.	59
O=C(N/N=C/c1ccco1)c1cc(-c2ccccc2)n[nH]1	.	.	.	93
CN(CCc1ccccn1)C(=O)CCC1CCCN(C(=O)c2n[nH]c3c2CCCC3)C1 (centres undefined)	.	.	.	70
Cc1ccc(-c2cc(C(=O)N/N=C/c3ccco3)[nH]n2)cc1	.	.	/	87
O=C(c1cccs1)N1CCc2c([nH]c3ccccc23)C1c1ccccn1 (centres undefined)	.	.	.	.
Cc1c2cc(O)c(=O)cc-2oc2cc(O)c(O)cc12	.	.	.	57
COc1ccc(-c2nc(N)n[nH]2)cc1	.	.	/	63
O=C(N/N=C/c1ccc(O)cc1)c1cc(C23CC4CC(CC(C4)C2)C3)[nH]n1	/	/	.	/
Cc1n[nH]c(C)c1S(=O)(=O)N1CCN(C(=O)c2ccco2)CC1	.	.	/	60

Screening results from PubChem BioAssay.
